HSF-1 act: increases HSF-1 driven luciferase reporter signal. NIH3T3-HGL HSF-1 luciferase reporter, MG132, 8 h; 100% = twice DMSO control signal. activation, % at 9 µM. 300,000 compounds, 1.7% hits;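 active = mean replicate activation of at least 50% with a set share of replicates each reaching 50%; inconclusive = only one of those two conditions met; inactive = mean below 50% and too few replicates reaching it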
Wnt act: activates Wnt/beta-catenin signaling in a reporter cell assay; 300,000 compounds, 1.2% hits; activator, plate reader; activation, % at 9.35 µM; AID 743398; in the data active = activation above about 30%, passing the limit was not always enough; inconclusive = no clear call, values can overlap the other calls
SR-BI DiI-HDL act: activators of SR-BI mediated HDL lipid uptake; CHO ldlA[mSR-BI] cells, DiI-HDL uptake fluorescence, 3 h; 100 = double the neutral-control signal; activation, % at 12.5 µM; 320,000 compounds, 0.096% hits; AID 504775;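 active = mean replicate activation of at least 60% and every replicate at or above 60%; inconclusive = mean or all-replicate condition met, but not both; inactive = mean below 60% and not all replicates reaching 60%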
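Test system: SR-BI-overexpressing, LDLR-lacking CHO cells; Medium: Ham's F12 with 0.5% BSA, HEPES 25 mM, pH 7.4; Schedule: 3 h, 37 °C; Technique: bottom-read fluorescence, 550/595 nm.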
SR-BI DiI inh: mouse SR-BI HDL lipid transfer inhibition | Q61009 | ldlA[mSR-BI] CHO cells, DiI-HDL uptake fluorescence, 3 h | inhibition, % at 12.5 µM | 320,000 compounds, 0.96% hits;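 active = mean replicate inhibition of at least 70% and a set share of replicates each scoring 70 or more; inconclusive = meets just one of the two criteria; inactive = fails both criteria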
Target sequence (Q61009 whole entry, looked up): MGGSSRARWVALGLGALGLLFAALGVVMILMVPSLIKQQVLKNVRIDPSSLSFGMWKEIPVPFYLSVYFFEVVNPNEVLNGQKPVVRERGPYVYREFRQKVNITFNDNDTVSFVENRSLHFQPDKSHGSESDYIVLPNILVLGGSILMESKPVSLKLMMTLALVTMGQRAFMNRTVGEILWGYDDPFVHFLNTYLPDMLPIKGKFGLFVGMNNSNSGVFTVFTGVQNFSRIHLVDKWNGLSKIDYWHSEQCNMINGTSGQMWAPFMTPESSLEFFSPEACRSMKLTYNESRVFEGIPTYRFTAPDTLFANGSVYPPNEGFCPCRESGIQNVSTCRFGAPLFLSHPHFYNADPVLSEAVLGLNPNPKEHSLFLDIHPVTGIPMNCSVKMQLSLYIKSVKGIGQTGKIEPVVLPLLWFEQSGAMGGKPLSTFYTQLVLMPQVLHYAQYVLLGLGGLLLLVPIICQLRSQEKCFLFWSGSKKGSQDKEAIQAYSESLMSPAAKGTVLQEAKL
MITF TRPM1 HTS: increases MITF-driven TRPM1 promoter luciferase signal | activation, % at 12.5 µM | 300,000 compounds, 0.75% hits | SK-MEL-5 TRPM1-promoter luciferase, 24 h; % of positive control, neutral wells = 0;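 active = mean activation of at least 80% with every replicate also reaching 80%; inconclusive = mean reaches 80% but some replicate falls short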
A number is an active result; . = inactive; ? = inconclusive; / = no result given. A selection: hits, their analogues and other compounds. The true share with any hit is near 3.6%.

SMILES	HSF-1 act	Wnt act	SR-BI DiI-HDL act	SR-BI DiI inh	MITF TRPM1 HTS
COc1ccc(-c2cc3cc(F)ccc3cn2)cc1	/	43	.	.	.
COc1ccc(S(=O)(=O)N(C)CC(=O)N2CCC(C(N)=O)CC2)cc1Cl	66	/	.	.	.
O=C(CC1SC(=Nc2ccccc2)N(CCO)C1=O)Nc1ccccc1 (configuration not stated)	.	.	.	.	.
Brc1ccc2c(c1)C(c1ccc(N3CCOCC3)cc1)=NNC(c1cccs1)=N2	.	.	.	.	.
COC(=O)Cn1c(C)nc2c(sc3nc(C)cc(C)c32)c1=O	.	/	.	.	90.9
Cc1ccccc1Nc1sc(C(=O)Nc2cccc(Cl)c2)c(N)c1C(N)=O	/	51.5	.	.	.
CCC(=O)Nc1cccc(NC(=S)NC(=O)c2ccc(Cl)cc2)c1	64	.	.	.	.
Cc1ccc(-c2nc3c(C)cc(Br)cn3c2Cc2ccsc2)cc1	/	.	/	/	/
C[C@H]1Cn2cnc(C(=O)N(C)Cc3ccccc3)c2C(=O)N1	/	.	/	/	/
Cc1ccc(C(=O)C(C(=O)/C=C/c2ccccc2)=C2SCCCS2)cc1	136	/	.	.	.
CCOC(=O)c1ccc(NC(=O)c2ccco2)cc1	.	.	/	/	.
O=C(CSc1ccccc1)Nc1ccc2c(c1)OCCO2	.	33	.	.	.
COC(=O)c1ccc2c(=O)[nH]c(CSc3nc(-c4ccc(F)cc4)cs3)nc2c1	.	.	.	.	.
C=CCNc1cccc2c1S(=O)(=O)N[C@H](CC(C)C)CO2	/	.	/	/	/
CCOC(=O)c1cn[nH]c1C(F)(F)F	56.9	.	?	.	/
O=C(Nc1cccc(-c2nn[nH]n2)c1)c1csc2c1CCCC2	.	/	.	.	.
COc1cccc(NC(=O)c2cccc(Cl)c2)c1	/	41	.	.	104
Cc1ccc(-c2cc(C(=O)Nc3cc(C)on3)c3ccccc3n2)cc1	.	.	.	74	.
Nc1nnn(-c2ccccc2)c1-c1ccccc1	.	.	.	.	/
CN(C)c1ccc(N=c2sc3ccccc3n2C)cc1	110	51	.	.	.
O=C(CSc1ncc(-c2ccccc2)[nH]1)Nc1ccccc1	.	.	.	.	.
Cc1cccc(-c2nc3cc([N+](=O)[O-])ccc3o2)c1	.	.	.	.	91
Cc1cccc(NC(=O)COc2ccc3c(c2)CCC3)n1	/	.	.	.	101
Cc1ccc(C(=O)CSc2nsc(C)c2C#N)cc1	.	/	.	.	.
Cn1c(=O)cc(OCCCC(=O)Nc2ccc3c(c2)OCCO3)c2ccccc21	.	64	.	.	.
SMILES	HSF-1 act	Wnt act	SR-BI DiI-HDL act	SR-BI DiI inh	MITF TRPM1 HTS
O=c1c(-c2ccc(F)cc2)coc2c3c(ccc12)OCCO3	/	.	.	.	133.4
COc1cc(=O)oc(C=O)c1C	/	.	/	/	/
O=C(NC(=S)Nc1cccnc1)c1cccc(Cl)c1	/	.	/	/	/
O=C(NN=Cc1cc([N+](=O)[O-])ccc1O)c1cccc2ccccc12	.	.	.	134	.
C(=C\c1nc(-c2cccnc2)no1)/c1ccccc1	?	48	.	.	.
CCOc1ccccc1/C=N/NC(=O)c1cc(C(C)C)[nH]n1	.	.	.	72.5	.
CC(=O)Nc1cccc(NC(=O)COc2ccccc2C)c1	.	.	.	.	/
Cc1ccc(NS(=O)(=O)c2ccc(-c3coc(C)n3)cc2)c(Cl)c1	/	.	/	/	/
Cc1ccc(C(=O)Nc2cc(Cl)ccc2N2CCCCC2)s1	.	/	.	77.2	.
COc1ccc2oc(C(=O)Nc3ccc(C)cn3)c(C)c2c1	.	38	.	.	.
COc1ccc(C(=O)Nc2cccc(OC(=O)c3ccco3)c2)cc1	.	.	/	/	110
CCc1ccc(N2C(=O)c3cc(N4CCOCC4)c([N+](=O)[O-])cc3C2=O)cc1	.	/	/	/	/
CCCC(=O)OC[C@H]1CN(C2CCCC2)S(=O)(=O)c2c(Oc3ccc(F)cc3)cccc2O1	/	.	/	/	/
COc1cccc(C2NC(c3cccc(OC)c3O)C(C)C(=O)C2C)c1O (configuration not stated)	.	.	.	.	.
COc1ccc(CC(=O)Nc2cccc(-c3cn4ccccc4n3)c2)cc1	.	.	.	.	.
Cc1ccc(-n2nnnc2SCC(=O)NC(=O)Nc2ccc3c(c2)OCCO3)cc1	.	.	.	.	.
O=C(COC(=O)C1CC2C=CC1C2)Nc1ccc2c(c1)OC(F)(F)O2 (configuration not stated)	105	/	.	.	.
COc1ccc(/C=C/C(=O)Nc2cccc(S(=O)(=O)N3CCOCC3)c2)cc1OC	/	.	.	.	.
NS(=O)(=O)c1cccc(NC(=O)Nc2ccc(Cl)cc2)c1	.	.	.	.	.
CN(C(=O)CSc1nc2ccccc2o1)C1CCCCC1	/	57	.	.	?
COC(=O)[C@]12C[C@H](CC(=O)NCC34CC5CC(CC(C5)C3)C4)C(=O)N(Cc3ccccc3)C1=C[C@H](C1CCCC1)O[C@@H]2C	/	.	/	/	/
O=C(COc1ccc(-c2nnco2)cc1)Nc1ccc(C(F)(F)F)cc1	.	.	.	.	.
Cc1c(Cl)c(C(=O)NC2CCCC2)nn1C	60.7	.	.	.	/
O=C(Nc1nccs1)c1ccc(COc2ccc(F)cc2)o1	?	.	.	.	.
O=C(c1cc(-c2ccccc2)nc2ccccc12)N1CCN(c2ccccc2O)CC1	.	.	.	.	.
SMILES	HSF-1 act	Wnt act	SR-BI DiI-HDL act	SR-BI DiI inh	MITF TRPM1 HTS
O=C(COC(=O)c1cccc(F)c1)Nc1ccc2c(c1)OCCO2	/	32	.	.	.
O=C(Nc1ccc2c(c1)OCCO2)c1ccc(Br)s1	.	.	.	.	.
CCOC(=O)[C@]12CCC=C1N(Cc1ccco1)C(=O)[C@H](CC(=O)NCCCOC)C2	/	.	/	/	/
OC(CNC1CCCCC1)CON=C1CCSc2c(Cl)cccc21 (configuration not stated)	/	.	/	/	/
CCN(CC)c1ccc(/C=N/Nc2nc3ccccc3[nH]2)cc1	430.8	.	.	.	.
C=CCn1c(SCc2ccccc2)nc2scc(-c3ccc(C)o3)c2c1=O	.	/	.	.	.
Cc1cc(SC#N)cc(C)c1NC(=O)CCl	136	.	.	.	.
COc1ccc(-c2cc3nc4n(c(=O)c3s2)CCCCC4)cc1	.	36.9	.	.	/
COc1ccccc1CCn1cnc(-c2cccc(Br)c2)c1CC(C)C	/	.	/	/	/
COCCNC(=S)NC(=O)c1ccc(C(C)(C)C)cc1	.	.	/	/	87
COc1ccccc1NC(=O)C(=O)c1cn(CC(=O)N2CCCC2)c2ccccc12	.	.	.	.	.
O=C(NN=Cc1ccccc1O)c1cccc([N+](=O)[O-])c1	/	.	.	129	.

Compound activity from PubChem BioAssay.
